Measurements from ChEMBL document CHEMBL1146511, “Cytotoxic compounds from Mundulea chapelieri from the Madagascar Rainforest” (J Nat Prod, 2004).
In brackets after ≈: the same amount, converted by molar mass.

Test system: A2780
Assay: Cytotoxicity against human A2780 cells
Format: functional, cell-based
How it was run: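 A2780 human ovarian cancer cells; growth-inhibition assay run per an earlier published protocol, with actinomycin D as positive control; value is the concentration that inhibited growth by 50% (IC50).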

Going from CC1(C)C=Cc2c(c3c(c4c2O[C@H](c2ccccc2)CC4=O)OC(C)(C)C=C3)O1 to CC1(C)C=Cc2c(c3c(c4c2O[C@H](c2ccccc2)[C@@H](O)C4=O)OC(C)(C)C=C3)O1, the IC50 falls from 33 µg/mL (≈ 85 µM) to 20 µg/mL (≈ 49.4 µM) (1.6-fold).

Going from C=C[C@@]1(C)C[C@@H](OC(C)=O)[C@H](C(C)(C)O)C[C@@H]1C(=C)C to C=C(C)[C@H]1Cc2c(ccc3c2O[C@@H]2COc4cc(OC)c(OC)cc4[C@]2(O)C3=O)O1 [ROTENOLONE], the IC50 falls from 17 µg/mL (≈ 60.6 µM) to 0.5 µg/mL (≈ 1.22 µM) (34-fold).

COc1cc(OC)c2c(c1CC=C(C)C)O[C@H](c1ccccc1)CC2=O [CANDIDONE] and CC(C)=CCc1c2c(c(O)c3c1O[C@H](c1ccccc1)[C@@H](O)C3=O)C=CC(C)(C)O2 [MUNDULINOL] are within 1.5-fold of each other in IC50: 23 µg/mL (≈ 65.3 µM) for the first, 25 µg/mL (≈ 61.5 µM) for the second.

First: CC(C)=CCc1c(O)c2c(c3c1OC(C)(C)C=C3)O[C@H](c1ccccc1)[C@@H](O)C2=O [ISOMUNDULINOL]
Second: COc1cc2c(cc1OC)[C@]1(O)C(=O)c3ccc4c(c3O[C@@H]1CO2)C=CC(C)(C)O4 [TEPHROSIN]
The IC50 of the first is 2-fold higher: 18 µg/mL (≈ 44.3 µM) for the first, 9.1 µg/mL (≈ 22.2 µM) for the second.

First: COc1c(-c2coc3cc4c(cc3c2=O)CC(O)C(C)(C)O4)ccc2c1C=CC(C)(C)O2 (stereo unspecified) [MUNDULONE]
Second: COc1c(-c2coc3cc4c(cc3c2=O)C=CC(C)(C)O4)ccc2c1C=CC(C)(C)O2 [MUNETONE]
The IC50 of the first is 1.5-fold lower: 13 µg/mL (≈ 29.9 µM) for the first, 20 µg/mL (≈ 48 µM) for the second.

C=C(C)[C@H]1Cc2c(ccc3c2O[C@@H]2COc4cc(OC)c(OC)cc4[C@@H]2C3=O)O1 [ROTENONE] showed an IC50 of 0.7 µg/mL (≈ 1.77 µM).
